The results in this text go back to ChEMBL document CHEMBL1145496 (Antimicrob Agents Chemother, 2007).

SMILES strings stand for the structures. Converted amounts (≈) assume the structure as drawn.

What all share (format): functional
For assay [1], the system named is Enterococcus faecalis. The assay is described as follows: Antimicrobial activity against beta-lactamase producing Enterococcus faecalis TX0630 isolate by agar dilution method. In outline:
(§1)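 Agar dilution MIC on Mueller-Hinton agar II per CLSI, standard inoculum 10⁴ CFU/spot; drug dissolved in 9.9% glacial acetic acid plus 1% DMSO. Control strains E. faecalis ATCC 29212, S. aureus ATCC 29213, E. coli 25922.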
Background: In agar dilution the substance is mixed into plates at graded concentrations.

Assay [2] relates to Enterococcus faecalis. Nature of the assay: Antimicrobial activity against vancomycin A-resistant Enterococcus faecalis TX2784 isolate by agar dilution method. Put shortly: as §1
Assay [3] relates to Enterococcus faecalis. The assay is described as follows: Antimicrobial activity against vancomycin B-resistant Enterococcus faecalis TX2484 isolate by agar dilution method. In outline: as §1
Assay [4] relates to Enterococcus faecalis. Nature of the assay: Antimicrobial activity against beta-lactamase producing vancomycin-resistant Enterococcus faecalis isolates by agar dilution method. In outline:
as §1

Assay [5] concerns Enterococcus faecalis. Nature of the assay: Antimicrobial activity against beta-lactamase producing vancomycin-resistant Enterococcus faecalis TX0614 isolate at 10^4 CFU/spot. In outline: as §1
Assay [6] relates to Enterococcus faecalis. The assay is described as follows: Bactericidal activity against vancomycin A-resistant Enterococcus faecalis TX2784 isolate assessed as decrease in viable count after 24 hrs. Put shortly:
(§2)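 Time-kill in 20 ml BHI broth, starting inoculum 10⁷ CFU/ml from overnight culture. Viable counts at 0, 4 and 24 h by plating on BHI agar after centrifuging 1-ml samples and resuspending in 0.9% saline to remove carryover. Detection limit 10 CFU/ml. Bactericidal = ≥3-log₁₀ CFU/ml drop over 0–24 h. Two to four runs per strain.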

In assay [7] the test system is Enterococcus faecalis. The assay is described as follows: Antimicrobial activity against beta-lactamase producing vancomycin-resistant Enterococcus faecalis TX0921 isolate at 10^4 CFU/spot. Put shortly: as §1
The subject of assay [8] is Enterococcus faecalis. The assay is described as follows: Antimicrobial activity against beta-lactamase producing Enterococcus faecalis TX5070 isolate by agar dilution method. In outline:
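Starting inoculum was 10⁴ CFU/spot, and E. faecalis ATCC 29212 served as control. Drug was diluted in 9.9% glacial acetic acid plus 1% DMSO.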

In assay [9] the test system is Enterococcus faecalis. Nature of the assay: Antimicrobial activity against beta-lactamase producing vancomycin-resistant Enterococcus faecalis TX0614 isolate at 10^7 […]. In outline:
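High-inoculum MIC by broth dilution in Mueller-Hinton broth at 10⁷ CFU/ml (per ml in broth, not per spot).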

Assay [10] relates to Enterococcus faecalis. Nature of the assay: Antimicrobial activity against beta-lactamase producing vancomycin-resistant Enterococcus faecalis TX0638 isolate at 10^4 CFU/spot. In outline: as §1
Assay [11] has as its system Enterococcus faecalis. The assay is described as follows: Antimicrobial activity against beta-lactamase producing Enterococcus faecalis TX0630 isolate at 10^4 CFU/spot. In outline: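 Agar dilution MIC on Mueller-Hinton agar II following CLSI recommendations, with a standard inoculum of 10⁴ CFU/spot. Drug was diluted in 9.9% glacial acetic acid plus 1% DMSO. Control strains were E. faecalis ATCC 29212, S. aureus ATCC 29213 and E. coli 25922. Isolates were recovered from −80°C frozen stocks.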

Assay [12] has as its system Enterococcus faecalis. The assay is described as follows: Antimicrobial activity against Enterococcus faecalis TX0645 isolate at 10^4 CFU/spot. In outline: as §1
The test system of assay [13] is Enterococcus faecalis. Nature of the assay: Bactericidal activity against vancomycin B-resistant Enterococcus faecalis TX2484 isolate assessed as decrease in viable count after 24 hrs. Put shortly: as §2

Usually MIC stands for the smallest concentration in the dilution series that meets the test's criterion for growth inhibition. By MIC50 is commonly meant an inhibitory concentration at the 50% level, which refers to growth in some studies and to a panel of isolates in others. Lower therefore signals greater potency. As a reminder, the MIC90 is the lowest concentration that inhibits either 90% of growth or 90% of the strains tested, depending on the study. A lower MIC90 goes with greater potency.

For the compound `CC1(C)S[C@@H]2[C@H](NC(=O)[C@H](N)c3ccccc3)C(=O)N2[C@H]1C(=O)O` [AMPICILLIN], the MIC with Enterococcus faecalis [1] came out at 1 µg/mL (≈ 2.86 µM); against Enterococcus faecalis [2] it was 0.5 µg/mL (≈ 1.43 µM); in the assay on Enterococcus faecalis [3], 0.5 µg/mL (≈ 1.43 µM).
The compound `Nc1nc(/C(=N/O)C(=O)N[C@@H]2C(=O)N3C(C(=O)O)=C(/C=C4\CCN([C@@H]5CCNC5)C4=O)CS[C@H]23)ns1` [CEFTOBIPROLE] gave an MIC50 in the assay with Enterococcus faecalis [4] of 0.25 µg/mL (≈ 0.468 µM). In the assay with Enterococcus faecalis [4], this compound returned an MIC90 of 1 µg/mL (≈ 1.87 µM). For the same compound, the MIC in the assay with Enterococcus faecalis [1] is 0.25 µg/mL (≈ 0.468 µM); against Enterococcus faecalis [5], 1 µg/mL (≈ 1.87 µM); in the assay with Enterococcus faecalis [7], 0.25 µg/mL (≈ 0.468 µM); in the assay on Enterococcus faecalis [8] it was 0.125 µg/mL (≈ 0.234 µM); in the assay with Enterococcus faecalis [9], 2 µg/mL (≈ 3.74 µM); with Enterococcus faecalis [10] it was 0.25 µg/mL (≈ 0.468 µM). The MIC turned out to be 0.25 µg/mL (≈ 0.468 µM) in the assay with Enterococcus faecalis [2], 0.5 µg/mL (≈ 0.935 µM) in the assay with Enterococcus faecalis [3], 0.125 µg/mL (≈ 0.234 µM) against Enterococcus faecalis [11] and 0.25 µg/mL (≈ 0.468 µM) against Enterococcus faecalis [12]. In addition, the log10CFU/ml with Enterococcus faecalis [6] and in the assay with Enterococcus faecalis [13] was over 3 throughout.
With `CN[C@H](CC(C)C)C(=O)N[C@H]1C(=O)N[C@@H](CC(N)=O)C(=O)N[C@H]2C(=O)N[C@H]3C(=O)N[C@H](C(=O)N[C@H](C(=O)O)c4cc(O)cc(O)c4-c4cc3ccc4O)[C@H](O)c3ccc(c(Cl)c3)Oc3cc2cc(c3O[C@@H]2O[C@H](CO)[C@@H](O)[C@H](O)[C@H]2O[C@H]2C[C@](C)(N)[C@H](O)[C@H](C)O2)Oc2ccc(cc2Cl)[C@H]1O` [VANCOMYCIN], the MIC in the assay on Enterococcus faecalis [1] was 0.5 µg/mL (≈ 0.345 µM); against Enterococcus faecalis [8], 8 µg/mL (≈ 5.52 µM); against Enterococcus faecalis [2] it was over 256 µg/mL; with Enterococcus faecalis [3], over 256 µg/mL.
